# Results reported in ChEMBL document CHEMBL4513216, “Probing the Open Global Health Chemical Diversity Library for Multistage-Active Starting Points for Next-Generation Antimalarials” (ACS Infect Dis, 2020).
# Test: Toxicity liver stage against HepG2, at 10uM
# Format: cell-based
# Parameters: test concentration 10 uM, cell line HepG2-A16-CD81EGFP
# Conditions: human, HepG2-A16-CD81EGFP cells; read-out: INHIBITION
# Outline: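 Uninfected HepG2-A16-CD81EGFP cells, 3 × 10^3 per well, 1536-well, plated on prespotted compound at 10 μM final, parasite-free screening media added to match infected plates; puromycin 10 μM positive, DMSO 0.5% negative; run in parallel with 48 h PbLuc assay at 37 °C, 5% CO2; viability by CellTiter-Glo luminescence, normalized to controls.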
row,SMILES,cytotoxicity at 10 µM [%]
1,NC(=O)C(NC(=O)CCc1ccc(Cl)s1)c1ccccc1 (stereo unspecified),1.28
2,Cc1cc(C(=O)N(C)C2CCS(=O)(=O)C2)c2ccc(F)cc2n1 (stereo unspecified),-9.59
3,O=C(Cc1cccnc1)N1CCC2(CCN(C3CCOC3)CC2)C1 (stereo unspecified),5.08
4,COc1ccccc1CC(=O)N1CCCC(c2cc(C)[nH]n2)C1 (stereo unspecified),-21
5,CCN1CCc2onc(CNc3ncccn3)c2C1,0.927
6,CCc1cc(C(=O)N2CCC3(CCCN(CCOC)C3=O)C2)cs1 (stereo unspecified),-146
7,COc1ccccc1Nc1nc2c(s1)C(=O)CN(C(=O)CC(C)C)C2,61.2
8,CCc1nccn1C1CCCN(C(=O)c2cnn(C)c2C2CC2)C1 (stereo unspecified),-12.8
9,CC(=O)N1CCN(Cc2ccccn2)CC2(CC(=O)N(C)C2)C1 (stereo unspecified),1.23
10,Cc1n[nH]c(C)c1C1COCCN1C(=O)c1ccc(Cl)o1 (stereo unspecified),-1.01
11,O=C(Nc1ccccc1)c1cccc(S(=O)(=O)NC[C@@H]2C[C@H](F)CN2)c1,2.83
12,CCC(CC)NC(=O)Cn1cc(-c2ccccc2)cn1,-0.0581
13,Cc1cc(C)n(CC2CCCN2C(=O)CCNc2ncccn2)n1 (stereo unspecified),-2.31
14,CN1CCc2nc3c(c(N)c2C1)CCCN3C,11.3
15,Cc1ccc(F)c2c1N(C(=O)c1cn(CC(=O)N(C)C)nn1)CCC2,-9.17
16,O=C(CNc1cc(-n2cnnn2)ccc1F)NCc1ccccc1,-6.2
17,CS(=O)(=O)N1CCCC1C(=O)Nc1cnc2n1CCCC2 (stereo unspecified),2.72
18,Cc1nc(N2CCOCC2)nc(C)c1NC(=O)Cc1ccc(Cl)cc1,-4
19,CC(=O)N1CCN(C(=O)c2csc(-c3ccc(C)cc3C)n2)CC1,-18.8
20,COCc1nc(CNC2CSCCSC2)no1,8.33
21,CCCn1nc(C)c(C(=O)N(C)[C@@H]2CC[C@@H](N3CCCC3)[C@@H]2O)c1C,2.28
22,CCN(Cc1ccc(OC)c(F)c1)Cc1nc2c(cnn2C)c(=O)[nH]1,2.2
23,CC(C)c1nnc(NC(=O)NC2CCN(Cc3ccccc3)C2)s1 (stereo unspecified),-11.2

row,SMILES,cytotoxicity at 10 µM [%]
1,Cc1nc2c(c(NCC(=O)NC(C)C)n1)Cc1ccccc1OC2,4.81
2,CN(C)C(=O)CN1CCN(c2ccnc3c(F)ccc(F)c23)CC1,4.44
3,CC(C)c1nc(CN(C)C(=O)[C@H](N)Cc2ccc(Cl)cc2)cs1,-154
4,Cc1cnn(CC2CN(CC(=O)NCc3ccc(C)s3)CCO2)c1 (stereo unspecified),0.742
5,COc1ncccc1CNC(=O)N(Cc1ccc(F)cc1F)C1CC1,0.139
6,O=C1CSC(c2cccs2)c2cnn(C3CCCC3)c2N1 (stereo unspecified),5.99
7,CC(=O)N1CCCC(Cc2cncc(Br)c2)C1 (stereo unspecified),-9.02
8,Cc1ccc(CN(C)C(=O)NCC(=O)NC(C)(C)C)s1,0.136
9,Cn1ccc(C(=O)N2CCN(c3ccccn3)CC2)cc1=O,-9.43
10,Cc1nc2cc(CNC(=O)C3CC(=O)N(C4CCCC4)C3)ccc2n1C (stereo unspecified),-2.37
11,Cc1cc(CN2CC[C@H]3C[C@@H](C)O[C@@H]3C2)no1,-75.5
12,O=C(C1CN(c2ncc(F)cn2)CC12CCOCC2)N1CC=CC1 (stereo unspecified),9.49
13,COc1ccc(-n2ccnc2-c2cnc(N(C)C)nc2)cc1OC,-2.4
14,Cc1cc(C(F)(F)F)c2c(=O)n(Cc3cc(C)on3)n(C)c2n1,1.46
15,Cc1c(C(C)NC(=O)C2CCCCC2)cnn1C (stereo unspecified),-4.79
16,O=C(O)[C@H]1CN(Cc2ccccc2)C[C@@H]1C(=O)c1ccccc1,5.76
17,CCS(=O)(=O)c1ccc2c(c1)N1CCS(=O)(=O)N=C1O2,10.3
18,CCc1nc(C(=O)N2CCN(C)c3ccccc32)c[nH]1,1.16
19,Cn1cc(CCNC(=O)NC2CCS(=O)(=O)C2)cn1 (stereo unspecified),-12.9
20,CC(C)N1CCC(CC(=O)N2CCCCC2CCn2cccn2)CC1 (stereo unspecified),-3.77
21,Nc1ccnn1C1CCN(Cc2ccccc2)C1 (stereo unspecified),6.36
22,COC(=O)c1ccnn1COc1ccc(Cl)cc1,-14.8
23,Cc1ccc(C(=O)N(C)Cc2cscn2)c(=O)[nH]1,-7.69
